Published values collected from several papers.
Target: Serine/threonine-protein kinase OSR1 (OXSR1, Homo sapiens, UniProt O95747)

For `Cc1cc(NC(=O)c2cccc(S(F)(F)(F)(F)F)c2)cc(-n2ccn3nc(-c4cccnc4)cc23)c1`, the remaining binding was 100% (cell-free assay, competition with immobilised ligand; 1 µM).
For `Cn1c2c(c3ccc(Cl)c(Cl)c31)C(C#N)C1(CCOCC1)NC2=O` (stereo not shown), the ΔTm was -0.5 °C (thermal stability, DSF; 10 µM).
The inhibition of `CCN1CCN(Cc2ccc(NC(=O)c3ccc(C)c(Oc4ccnc5[nH]ccc45)c3)cc2C(F)(F)F)CC1` is reported as -24.5% (target engagement in cells, inhibitor, chemoproteomics; Huh-7; 10 µM).
`Cc1nc(Cc2cccc(C(F)(F)F)c2)sc1-c1ccc(C(N)=O)nc1` gave a remaining binding of 100% (cell-free assay, competition with immobilised ligand; 1 µM).
The remaining signal of `COc1cc(Nc2c(C#N)cnc3cc(OCCCN4CCN(C)CC4)c(OC)cc23)c(Cl)cc1Cl` is reported as 100% (cell-free assay; 0.5 µM).
`O=C(O)c1cc(-c2ccc(C3CCNCC3)cc2)c2ccc(-c3ccc(C(F)(F)F)cc3)cc2c1` has a remaining binding of 100% (cell-free assay, competition with immobilised ligand; 1 µM).
With `CS(=O)(=O)CCNCc1ccc(-c2ccc3ncnc(Nc4ccc(OCc5cccc(F)c5)c(Cl)c4)c3c2)o1` the remaining signal was 105% (cell-free assay; 0.5 µM).
With `FC(F)(F)Oc1cccc(-c2cnc3ccc(-c4ccncc4)nn23)c1` the activity vs control was 97% (enzyme activity, inhibitor, radiometric; 1 µM).
The remaining binding of `CCCCN(CCCC)C(=O)CN1C[C@H](c2cc(OC)c3c(c2)OCO3)[C@@H](C(=O)O)[C@@H]1CC(C)(C)CCC` is reported as 89.5% (cell-free assay, competition with immobilised ligand; 1 µM).
The remaining activity of `COc1cc(Nc2cnc(C#N)c(O[C@H](C)CN(C)C)n2)ncc1-c1cnn(C)c1` is reported as 106% (enzyme activity, inhibitor, radiometric; 10 µM).
For `Cn1c2c(Cl)c(Cl)ccc2c2cn[nH]c(=O)c21`, the ΔTm was -0.2 °C (thermal stability, DSF; 10 µM).
`CC(C)(O)[C@H]1CC[C@H](Nc2ccc3ncc(-c4cccc(C(F)(F)F)c4)n3n2)CC1` gave a remaining activity of 102% (enzyme activity, inhibitor; 1 µM).
`Nc1ncnc2occ(-c3ccc(NC(=O)Nc4cc(C(F)(F)F)ccc4F)cc3)c12` gave a remaining signal of 9.5% (cell-free assay, inhibitor; 20 µM).
With `C[C@@H]1CCN(C(=O)CC#N)C[C@@H]1N(C)c1ncnc2[nH]ccc12` the remaining signal was 98.2% (cell-free assay, inhibitor; 0.5 µM).
The ΔTm of `Cn1c2c(Cl)c(Cl)ccc2c2cc(N)[nH]c(=O)c21` is reported as -0.2 °C (thermal stability, DSF; 10 µM).
The inhibition of `COc1cccc2c(NCc3ccccc3)nc(-n3c(N)nc4ccccc43)nc12` is reported as -6.6% (target engagement in cells, inhibitor, chemoproteomics; 20 mM).
`Cn1nc(C(F)(F)F)cc1-c1cnc(N2CCc3cc(S(=O)(=O)Nc4c(F)cc(Cl)cc4F)cc(N4CCCC4=O)c32)nc1` has a remaining binding of 99% (cell-free assay, competition with immobilised ligand; 1 µM).
`CC1(C)NC(=O)c2[nH]c3c(Cl)c(Cl)ccc3c2C1C#N` (stereo not shown) gave a ΔTm of -0.1 °C (thermal stability, DSF; 10 µM).
`N#CCCc1ccc2c(c1)-c1[nH]c3ccc([N+](=O)[O-])cc3c1CC(=O)N2` gave a remaining signal of 94.6% (cell-free assay; 0.5 µM).
For `O=C(Nc1cnn(-c2csc(C(=O)NC3COC3)c2)c1)Nc1ccccc1Cl`, the remaining activity was 92.6% (enzyme activity, inhibitor; 5 µM).
`CCC1(CC)NC(=O)c2c(c3ccc(Cl)c(Cl)c3n2C)C1C#N` (stereo not shown) has a ΔTm of -0.3 °C (thermal stability, DSF; 10 µM).
`COc1ccc2c(O[C@@H]3C[C@H]4C(=O)N[C@]5(C(=O)O)CC5/C=C\CCCCC[C@H](NC(=O)OC5CCCC5)C(=O)N4C3)cc(-c3csc(NC(=O)C(C)C)n3)nc2c1C` (stereo partly shown) has a remaining binding of 82% (cell-free assay, competition with immobilised ligand; 1 µM).
`c1ccc(CNc2nc(N3CCOc4ccccc43)nc3c2CCCC3)cc1` gave an inhibition of -9% (target engagement in cells, inhibitor, chemoproteomics; 20 mM).
With `CO[C@@H](C)c1c(Nc2ccc([C@@H](N(C)C(=O)C3CCS(=O)(=O)CC3)C(F)(F)F)cc2)cnc2cc(Cl)nn12` the remaining binding was 100% (cell-free assay, competition with immobilised ligand; 1 µM).
The ΔTm of `CN1CCC2(CC1)NC(=O)c1c(c3ccc(Cl)c(Cl)c3n1C)C2C#N` (racemic) is reported as -0.3 °C (thermal stability, DSF; 10 µM).
